Data: ChEMBL document CHEMBL2417458, “New potent and selective polyfluoroalkyl ketone inhibitors of GVIA calcium-independent phospholipase A2” (Bioorg Med Chem, 2013)

How the values were obtained:
[1] = target: T1, Cytosolic phospholipase A2 (Homo sapiens) (UniProt P47712); assay: Inhibition of human group 4A cytosolic PLA2 at 0.091 mole fraction in mixed-micelles by modified Dole assay
T1 sequence (whole entry): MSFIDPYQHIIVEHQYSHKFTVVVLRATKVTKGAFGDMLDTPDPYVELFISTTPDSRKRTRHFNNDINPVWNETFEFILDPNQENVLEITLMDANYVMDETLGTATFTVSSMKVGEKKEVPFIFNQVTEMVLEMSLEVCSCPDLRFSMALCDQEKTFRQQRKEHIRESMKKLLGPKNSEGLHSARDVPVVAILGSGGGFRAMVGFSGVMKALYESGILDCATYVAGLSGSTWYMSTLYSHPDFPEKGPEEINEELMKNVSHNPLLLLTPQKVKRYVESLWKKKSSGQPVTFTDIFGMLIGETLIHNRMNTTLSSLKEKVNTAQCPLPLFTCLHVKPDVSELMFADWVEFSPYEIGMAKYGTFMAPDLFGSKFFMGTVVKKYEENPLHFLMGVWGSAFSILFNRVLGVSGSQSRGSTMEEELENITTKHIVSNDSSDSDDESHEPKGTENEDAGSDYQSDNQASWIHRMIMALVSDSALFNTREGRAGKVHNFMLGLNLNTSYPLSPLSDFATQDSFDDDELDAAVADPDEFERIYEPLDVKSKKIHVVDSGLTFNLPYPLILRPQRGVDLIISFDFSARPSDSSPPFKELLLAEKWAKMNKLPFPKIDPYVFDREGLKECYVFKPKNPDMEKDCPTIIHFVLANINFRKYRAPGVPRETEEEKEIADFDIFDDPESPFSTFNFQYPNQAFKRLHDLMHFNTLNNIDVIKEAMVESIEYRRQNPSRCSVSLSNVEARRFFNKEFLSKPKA
How it was run: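 Buffer was 100 mM HEPES pH 7.5 with 90 μM CaCl2, 2 mM DTT and 0.1 mg/ml BSA. Inhibitor was screened at 0.091 mole fraction. Values are average percent inhibition, and 25% or less was scored as no inhibition.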

[2] = target: T2, 85/88 kDa calcium-independent phospholipase A2 (Homo sapiens) (UniProt O60733); assay: Inhibition of human group 6A calcium-independent PLA2 at 0.091 mole fraction in mixed-micelles by modified Dole assay
T2 sequence (whole entry): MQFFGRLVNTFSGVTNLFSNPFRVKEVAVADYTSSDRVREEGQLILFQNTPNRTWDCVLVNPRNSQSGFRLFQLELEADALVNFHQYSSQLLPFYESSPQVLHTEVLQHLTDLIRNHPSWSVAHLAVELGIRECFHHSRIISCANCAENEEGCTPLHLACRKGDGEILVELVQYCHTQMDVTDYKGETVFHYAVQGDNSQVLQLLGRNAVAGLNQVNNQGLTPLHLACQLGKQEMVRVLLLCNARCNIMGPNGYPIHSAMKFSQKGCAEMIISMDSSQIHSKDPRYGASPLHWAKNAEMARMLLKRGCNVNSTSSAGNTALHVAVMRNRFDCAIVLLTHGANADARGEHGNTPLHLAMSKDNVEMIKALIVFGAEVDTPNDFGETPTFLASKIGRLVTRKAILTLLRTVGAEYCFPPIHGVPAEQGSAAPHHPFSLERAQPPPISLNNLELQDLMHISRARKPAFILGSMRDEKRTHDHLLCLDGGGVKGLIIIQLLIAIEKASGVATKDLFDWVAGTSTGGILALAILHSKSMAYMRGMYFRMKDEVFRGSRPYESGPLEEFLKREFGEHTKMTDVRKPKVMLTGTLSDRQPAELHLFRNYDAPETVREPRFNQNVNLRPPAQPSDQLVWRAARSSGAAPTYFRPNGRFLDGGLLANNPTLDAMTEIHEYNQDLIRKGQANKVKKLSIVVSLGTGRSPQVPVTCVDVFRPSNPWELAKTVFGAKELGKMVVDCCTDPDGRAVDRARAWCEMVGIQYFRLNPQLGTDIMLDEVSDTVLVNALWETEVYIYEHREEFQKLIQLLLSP

[3] = target: T3, Phospholipase A2 group V (Homo sapiens) (UniProt P39877); assay: Inhibition of human group 5 secretory PLA2 at 0.091 mole fraction in mixed-micelles by modified Dole assay
T3 sequence (whole entry): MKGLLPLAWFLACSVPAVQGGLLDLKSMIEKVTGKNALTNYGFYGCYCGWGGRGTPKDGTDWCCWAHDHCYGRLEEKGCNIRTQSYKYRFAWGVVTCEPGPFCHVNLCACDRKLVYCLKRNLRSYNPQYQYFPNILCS

[4] = target: T2, 85/88 kDa calcium-independent phospholipase A2 (Homo sapiens); assay: Inhibition of human group 6A calcium-independent PLA2 treated in mixed-micelles by modified Dole assay
How it was run: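 Typically 7 mole fractions from 0.00091 to 0.091 were tested. XI(50) is the inhibitor mole fraction giving 50% inhibition, from a symmetrical sigmoidal regression of % inhibition versus log concentration.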

[5] = target: T1, Cytosolic phospholipase A2 (Homo sapiens); assay: Inhibition of human group 4A cytosolic PLA2 treated in mixed-micelles by modified Dole assay
How it was run: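 Buffer was 100 mM HEPES pH 7.5 containing 90 μM CaCl2, 2 mM DTT and 0.1 mg/ml BSA. About 7 inhibitor mole fractions between 0.00091 and 0.091 were tested. XI(50) came from a symmetrical sigmoidal nonlinear fit of % inhibition versus log inhibitor.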

Structure (SMILES) | inhibition [1] | inhibition [2] | inhibition [3] | XI50 (mole fraction) [4] | XI50 (mole fraction) [5]
COc1ccc(CCCCC(=O)C(F)(F)C(F)(F)F)cc1OC | < 25% | 78.3% | < 25% | – | –
O=C(CCCCc1ccc(C(F)(F)F)cc1)C(F)(F)F | 83.9% | 99.9% | 30.4% | 0.0002 | –
COc1ccc(CCCCC(=O)C(F)(F)C(F)(F)F)cc1 | < 25% | 99.8% | 32.8% | 0.0001 | –
O=C(CCCCc1cccc2ccccc12)C(F)(F)C(F)(F)C(F)(F)F | 60.4% | 76.7% | 57.8% | – | –
O=C(CCCCc1cccc2ccccc12)C(F)(F)C(F)(F)F | 64% | 96.4% | 29.4% | 0.0034 | –
COc1ccccc1CCCCC(=O)C(F)(F)F | 58.9% | 82.8% | < 25% | – | –
O=C(CCCCc1ccc(C(F)(F)F)cc1)C(F)(F)C(F)(F)F | 62.5% | 98.9% | 36.9% | 0.0003 | –
COc1ccccc1CCCCC(=O)C(F)(F)C(F)(F)F | 30.5% | 95.5% | 39.1% | 0.0263 | –
O=C(CCCCc1ccc(-c2ccccc2)cc1)C(F)(F)F | 96.5% | 97.9% | 40.5% | 0.0189 | 0.0074
COc1ccc(CCCCC(=O)C(F)(F)F)c(OC)c1 | 64.3% | 89.6% | < 25% | – | –
COc1ccc2cc(CCCCC(=O)C(F)(F)F)ccc2c1 | 85.5% | 92.6% | 41.7% | – | –
O=C(CCc1ccccc1-c1ccccc1)C(F)(F)F | < 25% | 75% | – | – | –
COc1ccc(CCCCC(=O)C(F)(F)F)cc1OC | 28.8% | 62.5% | < 25% | – | –
O=C(CCCc1ccccc1)C(F)F | < 25% | 86.5% | < 25% | – | –
O=C(CCCCc1ccc(-c2ccccc2)cc1)C(F)(F)C(F)(F)F | 72.6% | 94.6% | 38.3% | 0.0134 | –
O=C(CCc1ccccc1-c1ccccc1)C(F)(F)C(F)(F)F | < 25% | 90.4% | – | – | –
O=C(CCCCc1ccc2c(c1)OCO2)C(F)(F)C(F)(F)F | 38.3% | 99.5% | 29.4% | 0.0019 | –
COc1ccc(CCCCC(=O)C(F)(F)F)cc1 | 54.3% | 99.8% | < 25% | 0.0001 | –
COc1ccc(CCCCC(=O)C(F)(F)C(F)(F)F)c(OC)c1 | 35.6% | 95.6% | 38.7% | 0.0553 | –
O=C(CCCCc1ccc(F)cc1)C(F)(F)C(F)(F)F | < 25% | 98.2% | 29.3% | 0.0003 | –
COc1ccc2cc(CCCCC(=O)C(F)(F)C(F)(F)F)ccc2c1 | 54.7% | 92.5% | 63.1% | – | –
O=C(CCCCc1ccccc1)C(F)F | < 25% | 87.4% | < 25% | – | –
O=C(CCCCc1ccc2c(c1)OCO2)C(F)(F)F | 41.2% | 98.7% | < 25% | 0.0025 | –
O=C(CCCCc1cccc2ccccc12)C(F)(F)F | 77.4% | 98.7% | 31.9% | 0.0018 | –
O=C(CCCCc1ccc(F)cc1)C(F)(F)F | 41.4% | 98.5% | < 25% | 0.0002 | –
